Data set [1] relates to Splenocyte. The data set is described as follows: Immunostimulating activity in Swiss albino mouse Splenocytes assessed as ConA-induced cell proliferation > 5 uM after 72 hrs by MTT assay. The format is functional, cell-based. (Tetrazolium assays rely on reduction of a dye to a coloured formazan, in cell work by metabolically active cells.)
The nature of data set [2]: Inhibition of bovine liver beta-glucosidase using 10 mM p-nitrophenyl-[…]-D-glucopyranoside as substrate. The arrangement: species or system Bos taurus.
The nature of data set [3]: Immunostimulating activity in Swiss albino mouse Splenocytes assessed as increase in ConA-induced cell proliferation at 5 uM after 72 hrs by MTT assay. Format: functional, Splenocyte. In outline:
(§1)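 Swiss albino mouse splenocytes (2 × 10^6 cells/well) were treated with Con A alone or with test samples at final 0.5, 1, 2.5 and 5 μM. Con A is given as final 10 μg/mL in methods and 10 μM in text. Cells were held 72 h at 37 °C, 5% CO2, in RPMI with 10% FCS, then read by MTT. Values are % of Con A-treated cells (100%), mean ± SEM, n = 5.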

Data set [4] is described as follows: Inhibition of aspergillus niger alpha-galactosidase using 10 mM p-nitrophenyl-alpha-D-galactopyranoside as substrate. In outline: (§2)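 Enzyme (0.1 U/cm3; A. niger α-galactosidase or bovine liver β-galactosidase) was preincubated with inhibitor for 1 h at 37 °C. Substrate was 10 mM p-nitrophenyl α- or β-D-galactopyranoside in 200 mM sodium acetate, reacted 10 min at 37 °C. The reaction was stopped with 200 mM borate pH 9.8 and released p-nitrophenol read at 420 nm. Ki came from Lineweaver–Burk plots; values are the average of five assays.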

In data set [5] the test system is Splenocyte. The data set is described as follows: Immunostimulating activity in Swiss albino mouse Splenocytes assessed as decrease in ConA-induced IL-4 secretion at 2.5 uM by ELISA. Format: functional. The gist of the method: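 Supernatants came from Con A-stimulated splenocytes (2 × 10^6 cells/well) with compound at 2.5 or 5 μM. They were spun 2000g for 5 min and stored at −70 °C. IL-4 was measured by ELISA: sample 2 h at 37 °C, then peroxidase conjugate 1 h, substrate developed in the dark. Absorbance was read at 550 nm with 450 nm correction and quantified from an IL-4 standard curve. n = 5.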

In another data set the target is T1, Beta-galactosidase (Bos taurus, UniProt Q58D55).
T1 sequence (Q58D55 whole entry): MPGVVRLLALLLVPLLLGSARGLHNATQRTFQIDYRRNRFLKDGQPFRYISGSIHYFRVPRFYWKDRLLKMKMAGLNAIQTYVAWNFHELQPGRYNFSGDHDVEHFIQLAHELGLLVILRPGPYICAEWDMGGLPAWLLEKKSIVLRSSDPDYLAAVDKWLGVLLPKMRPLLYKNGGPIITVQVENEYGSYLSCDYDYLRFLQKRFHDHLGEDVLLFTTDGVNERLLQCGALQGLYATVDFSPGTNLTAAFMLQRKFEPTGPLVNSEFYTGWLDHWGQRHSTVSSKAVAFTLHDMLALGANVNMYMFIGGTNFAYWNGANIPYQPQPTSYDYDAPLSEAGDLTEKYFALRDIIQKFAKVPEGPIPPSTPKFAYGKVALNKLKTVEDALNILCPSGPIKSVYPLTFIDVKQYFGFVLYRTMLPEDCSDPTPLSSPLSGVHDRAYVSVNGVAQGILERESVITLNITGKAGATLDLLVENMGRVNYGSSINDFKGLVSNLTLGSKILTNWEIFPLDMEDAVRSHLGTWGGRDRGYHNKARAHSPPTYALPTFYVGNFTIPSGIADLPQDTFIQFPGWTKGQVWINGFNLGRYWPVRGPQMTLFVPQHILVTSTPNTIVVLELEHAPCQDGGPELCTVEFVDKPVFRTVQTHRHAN
The data set is described as follows: Inhibition of bovine liver beta-galactosidase using 10 mM p-nitrophenyl-beta-D-galactopyranoside as substrate. In outline: as §2

In data set [6] the test system is Splenocyte. Nature of the data set: Immunostimulating activity in Swiss albino mouse Splenocytes assessed as increase in ConA-induced IFN-gamma secretion at 2.5 uM by ELISA. The format is functional, cell-based. In outline:
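IFN-γ was measured by ELISA in supernatants of splenocytes (2 × 10^6 cells/well). Cells were unstimulated, stimulated with Con A (10 μM), or given Con A plus compound (2.5 or 5 μM) for 24 h. Mean ± SEM, n = 5.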

Data set [7] concerns Splenocyte. The data set is described as follows: Immunostimulating activity in Swiss albino mouse Splenocytes assessed as increase in ConA-induced cell proliferation upto 2.5 uM after 72 hrs by MTT assay. Format: functional, cell-based. The gist of the method: as §1
For another data set, the target named is T2, Alpha-mannosidase (Canavalia ensiformis, UniProt C0HJB3).
T2 sequence (C0HJB3 whole entry): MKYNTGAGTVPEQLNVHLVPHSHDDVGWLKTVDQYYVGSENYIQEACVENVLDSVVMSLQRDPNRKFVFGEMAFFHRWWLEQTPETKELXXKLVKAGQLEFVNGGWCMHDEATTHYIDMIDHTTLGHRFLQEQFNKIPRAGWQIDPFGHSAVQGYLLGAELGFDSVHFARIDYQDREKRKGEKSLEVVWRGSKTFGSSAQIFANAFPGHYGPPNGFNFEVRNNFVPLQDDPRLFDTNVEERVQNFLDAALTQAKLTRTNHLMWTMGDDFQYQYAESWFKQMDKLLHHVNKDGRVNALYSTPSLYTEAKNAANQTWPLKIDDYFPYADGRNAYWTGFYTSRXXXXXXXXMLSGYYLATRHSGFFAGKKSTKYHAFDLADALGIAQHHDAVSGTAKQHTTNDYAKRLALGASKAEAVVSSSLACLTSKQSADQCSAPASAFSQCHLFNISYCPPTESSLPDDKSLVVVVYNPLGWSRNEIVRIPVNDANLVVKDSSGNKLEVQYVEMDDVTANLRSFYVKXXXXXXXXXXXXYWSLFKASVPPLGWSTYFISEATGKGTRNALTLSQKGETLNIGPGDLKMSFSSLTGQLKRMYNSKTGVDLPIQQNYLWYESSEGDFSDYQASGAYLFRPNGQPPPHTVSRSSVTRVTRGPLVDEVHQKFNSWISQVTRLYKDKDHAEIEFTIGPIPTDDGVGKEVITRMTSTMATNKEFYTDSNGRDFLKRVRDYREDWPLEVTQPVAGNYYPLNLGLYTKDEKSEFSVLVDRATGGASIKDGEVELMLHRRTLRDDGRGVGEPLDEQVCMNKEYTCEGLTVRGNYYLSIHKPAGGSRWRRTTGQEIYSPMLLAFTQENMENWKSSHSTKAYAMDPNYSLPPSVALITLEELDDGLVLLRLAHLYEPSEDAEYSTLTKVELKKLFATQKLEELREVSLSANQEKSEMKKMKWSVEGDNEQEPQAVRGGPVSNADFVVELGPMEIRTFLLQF
Nature of the data set: Inhibition of jack bean alpha-mannosidase using 10 mM p-nitrophenyl-alpha-D-mannopyranoside as substrate. In outline: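 Jack bean α-mannosidase (0.1 U cm−3) was preincubated with compound 1 h at 37 °C. Reaction used 10 mM p-nitrophenyl-α-D-mannopyranoside in 100 mM citrate pH 4.5, 10 min at 37 °C, stopped with 200 mM borate pH 9.8. Read at 420 nm. IC50 and Ki were determined, Ki from Lineweaver–Burk double-reciprocal plots. Mean of five assays.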

Data set [8] is described as follows: Immunostimulating activity in Swiss albino mouse Splenocytes assessed as increase in ConA-induced cell proliferation at 2.5 uM after 72 hrs by MTT assay. The format is functional, Splenocyte. In outline:
as §1

The next data set deals with Oryza sativa. Nature of the data set: Inhibition of rice alpha-glucosidase at 1 mM using 10 mM p-nitrophenyl-alpha-D-glucopyranoside as substrate. In outline: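 Rice α-glucosidase (0.1 U cm−3) was preincubated with compound 1 h at 37 °C. Reaction used 10 mM p-nitrophenyl-α-D-glucopyranoside in 100 mM phosphate pH 6.8, 10 min at 37 °C, stopped with 0.1 M Na2CO3. p-Nitrophenol was read at 420 nm. NI means no 50% inhibition at 1 mM. Ki came from Lineweaver–Burk plots. Average of five assays.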

Data set [9] can be described thus: Immunostimulating activity in Swiss albino mouse Splenocytes assessed as increase in ConA-induced cell proliferation at 1 uM after 72 hrs by MTT assay. The format is functional, Splenocyte. In outline:
as §1

For data set [10], the system named is Splenocyte. Nature of the data set: Immunostimulating activity in Swiss albino mouse Splenocytes assessed as increase in IL-6 secretion at 2.5 uM by ELISA in presence of 10 uM ConA relative to control. Format: functional. The gist of the method:
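Splenocytes (2 × 10^6 cells/well) were stimulated with 10 μM Con A plus compound (2.5 or 5 μM). Supernatant IL-6 was measured by sandwich ELISA: sample 2 h at 37 °C, biotinylated antibody 1 h, streptavidin–HRP, then substrate in the dark. Absorbance was read at 550 nm with 450 nm correction against an IL-6 standard curve. Mean ± SEM, n = 5.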
In general terms: An ELISA detects its analyte on a solid surface through an enzyme-linked reagent.

Data set [11] in a line: Cytotoxicity against Swiss albino mouse Splenocytes assessed as cell proliferation at 0.5 to 5 uM after 72 hrs by MTT assay. Format: cell-based. Particulars: splenocyte. In outline:
as §1

A short description of data set [12]: Immunostimulating activity in Swiss albino mouse Splenocytes assessed as increase in ConA-induced cell proliferation at 0.5 uM after 72 hrs by MTT assay. The format is functional, Splenocyte. The gist of the method:
as §1

A short description of data set [13]: Inhibition of rice alpha-glucosidase using 10 mM p-nitrophenyl-alpha-D-glucopyranoside as substrate. On the set-up: species or system Oryza sativa. In outline: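 Rice α-glucosidase (0.1 U cm−3) was preincubated with compound 1 h at 37 °C. Reaction used 10 mM p-nitrophenyl-α-D-glucopyranoside in 100 mM phosphate pH 6.8, 10 min at 37 °C, stopped with 0.1 M Na2CO3. p-Nitrophenol was read at 420 nm. Ki came from Lineweaver–Burk plots. Average of five assays.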

The test system of another data set is Aspergillus niger. Nature of the data set: Inhibition of aspergillus niger alpha-galactosidase at 1 mM using 10 mM p-nitrophenyl-alpha-D-galactopyranoside as substrate. The gist of the method: (§3)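 Galactosidase (0.1 U cm−3) was preincubated with compound 1 h at 37 °C. Reaction used 10 mM p-nitrophenyl-α- or β-D-galactopyranoside in 200 mM sodium acetate, 10 min at 37 °C, stopped with 200 mM borate pH 9.8. Read at 420 nm. NI means no 50% inhibition at 1 mM. Five assays averaged.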

Data set [14] concerns the target T3, Alpha-mannosidase (Canavalia ensiformis) (UniProt C0HJB3).
T3 sequence (whole entry): T2 sequence (C0HJB3 whole entry)
The data set is described as follows: Inhibition of jack bean alpha-mannosidase at 1 mM using 10 mM p-nitrophenyl-alpha-D-mannopyranoside as substrate. In outline:
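Jack bean α-mannosidase (0.1 U/cm3) was preincubated with inhibitor for 1 h at 37 °C. Substrate was 10 mM p-nitrophenyl α-D-mannopyranoside in 100 mM citrate pH 4.5, reacted 10 min at 37 °C. The reaction was stopped with 200 mM borate pH 9.8 and absorbance read at 420 nm. Ki came from Lineweaver–Burk plots; average of five assays. NI means under 50% inhibition at 1 mM.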

Data set [15] addresses T4, Beta-galactosidase (Bos taurus) (UniProt Q58D55).
T4 sequence (whole entry): T1 sequence (Q58D55 whole entry)
Nature of the data set: Inhibition of bovine liver beta-galactosidase at 1 mM using 10 mM p-nitrophenyl-beta-D-galactopyranoside as substrate. In outline: as §3

pIC50, pKi: −log10 of the molar value. Calls of active or inactive are those of the source. The calls are words filed in the database; no cut-off is given here.

For orientation: pIC50 means the IC50 on a negative log10 scale, so that one unit is a factor of ten. One may read the pKi as −log10 of the Ki, conventionally taken in molar units. By inhibition is commonly meant the percentage by which the read-out fell short of the control. Turning to `O=C1CC[C@]2(CO)[C@@H](O)[C@H](O)[C@@H](O)CN12`, in the data set on Splenocyte [1], the result was inactive. In addition, the pIC50 in data set [2] is 4.66; in data set [4] it was 6.38; against Beta-galactosidase, 6.10; on Alpha-mannosidase, 7.25. Besides, the pKi is 4.96 in data set [2], 6.48 in [4], 6.70 on Beta-galactosidase and 7.46 at Alpha-mannosidase. Further, the Activity in [3] was 103%; in data set [8], 130%; in data set [9] it was 80%; in data set [11] it was “Non-toxic”; in data set [12], 13%. Besides, the inhibition at 2.5 µM in the data set on Splenocyte [5] worked out at 57%. In addition, the result in the data set on Splenocyte [6] and in the data set with Splenocyte [7] was Active. This compound also showed an inhibition with Oryza sativa of less than 50%. Besides, the “fold change (FC)” value with Splenocyte [10] is 12.1.

As for `OCCN1C[C@H](O)[C@@H](O)[C@H](O)[C@H]1CO` [MIGLITOL], the pIC50 was 3.47 in data set [2], 3.70 at Beta-galactosidase and 7.00 in data set [13]. Moreover, the negative-log Ki (pKi) is 4.49 in data set [2], 4.00 on Beta-galactosidase and 7.22 in data set [13]. The inhibition (in the data set with Aspergillus niger; in [14]) was less than 50% throughout.

As to `O=C1CC[C@@]2(COCc3ccccc3)[C@@H](O)[C@H](O)[C@H](O)CN12`, the result in the data set with Splenocyte [1] was inactive. Also, the inhibition (in data set [15]; in the data set with Oryza sativa; in the data set with Aspergillus niger; in data set [14]) was less than 50% throughout. Also, the pIC50 in data set [2] was 3.47. Further, in data set [2], the negative logarithm of the Ki (pKi) was 3.95. Besides, in the data set with Splenocyte [5], the inhibition at 2.5 µM came to 40%. Besides, the outcome with Splenocyte [6] and in the data set on Splenocyte [7] was Active. Moreover, the “fold change (FC)” value in the data set with Splenocyte [10] was determined as 4.9. For the same compound, the Activity entry in data set [11] is reported as “Non-toxic”.

The values are drawn from ChEMBL document CHEMBL3621047, “Quaternary Indolizidine and Indolizidone Iminosugars as Potential Immunostimulating and Glycosidase Inhibitory Agents: Synthesis, Conformational Analysis, Biological Activity, and Molecular Docking Study” (J Med Chem, 2015).
